# Measurements from PubChem BioAssay AID2805 (Sanford-Burnham Center for Chemical Genomics, 2010).
# The campaign covered roughly 330,000 compounds. About 780 (0.24%) were called active. What follows is part of a selection rich in actives, with near analogues and random picks from the rest. Values without a mark were called inactive.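 Rule for the calls: active = activation factor of at least 2 at 20 µM; inactive = the rest.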
# Test system: intestinal alkaline phosphatase [Mus musculus]
# Test: activators of mouse IAP, primary screen, biochemical, luminescence, uHTS (AID 2805)
# Conditions: muIAP, CDP-Star luminescence, 30 min; at 10 µM; active compounds read high; 1 = vehicle-only enzyme signal, 0 = enzyme-free wells
# Method in brief: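 also added = chemiluminescent substrate CDP-Star | test system = mouse IAP enzyme | signal = chemiluminescence readout | compound = DMSO-dissolved test compounds | incubation = 30 min at room temperature | benchmarks = DMSO wells, no-enzyme wells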
row,SMILES,activation factor
1,Cc1ccccc1NC(=O)NCC1CCN(Cc2cccc(Cl)c2)CC1,1.72
2,CCn1nnc2cc(C(=O)Nc3ccc(C(=O)OC(C)C)cc3)ccc21,0.97
3,Cc1ccc(NC(=S)Nc2ccc(F)cc2)cc1,1.03
4,O=C(CN1C(=O)NC2(CCCCC2)C1=O)N1CCN(C(=O)c2cccs2)CC1,0.968
5,CCOc1ccc(C(CC(=O)O)NC(=O)C23CC4CC(CC(C4)C2)C3)cc1OC (stereo not drawn),1.06
6,COCCn1c(C)cc(C(=O)CN2c3cccc4cccc(c34)S2(=O)=O)c1C,1.06
7,CC[C@]12c3[nH]c4ccc(Cl)cc4c3CCN1C(=O)[C@@H](CC(=O)NCCCOC)C[C@@H]2C(=O)N1CCN(C(=O)C2CC2)CC1,0.995
8,O=C(NCc1ccccn1)Nc1ccc(Cl)cc1,1.1
9,COc1cccc(N(C(=O)c2ccn[nH]2)C2(C(=O)Nc3c(C)cccc3C)CCCCC2)c1,3.3 (active)
10,Cc1cccc(NC(=S)NCCN(C2CCCCC2)C2CCCC2)c1,2.13 (active)
11,N#Cc1c(C(F)(F)F)cc(-c2cccs2)nc1N1CCCCC1,1.01
12,O=C(NCCN1CCOCC1)Nc1cccc(Cl)c1,0.941
13,S=C(NC1CCCCC1)NN1CCOCC1,0.975
14,COc1cc(OC)cc(-c2nc3ccccc3c(=O)n2NC(=O)c2cccnc2Cl)c1,0.962
15,COc1cc(CN2CCC(n3nccc3NC(=O)CCCc3ccccc3)CC2)ccc1O,1.47
16,CC(C)(C)NS(=O)(=O)c1ccc(NC(=O)NC2CCCCC2)cc1,1.7
17,N#CCCCn1c(O)c(N=NC(=O)C(O)c2ccccc2)c2ccccc21 (stereo not drawn),0.987
18,Cc1cccc(C)c1NC(=O)C1(N(C(=O)c2ccccn2)c2ccc(O)cc2)CCCCC1,1.01
19,Cc1cccc(-c2oc3ccc(-c4ccc5c(c4)OCO5)cc3c2C#Cc2cncn2C)c1,0.937
20,CC(NC(=S)Nc1ccccc1)C1COc2ccccc2O1 (stereo not drawn),1.67
21,N#CC1=C(N)Oc2[nH]c(=S)[nH]c(=O)c2C12C(=O)Nc1ccccc12 (stereo not drawn),1
22,C#CCOCCOCCOCCNc1nc(N2CCN(C(=O)[C@H](C(C)C)n3cc(CCO)nn3)CC2)nc(N2CCN(C(=O)[C@H]([C@@H](C)CC)n3cc(CCCN=C(N)N)nn3)CC2)n1,1
23,Cc1ccc(CN(C)Cc2cc(=O)oc3cc(C)c(Cl)cc23)cc1,0.989

row,SMILES,activation factor
1,C#CCOCCOCCOCCNc1nc(N2CCN(C(=O)CCCCCCCCCCNC(=O)[C@H]([C@@H](C)CC)n3cc(CCCCN=C(N)N)nn3)CC2)nc(N2CCN(C(=O)CCCCCCCCCCNC(=O)[C@H](CO)n3cc(CCCSC)nn3)CC2)n1,12.7 (active)
2,CN(C)S(=O)(=O)c1cccc(NC(=S)NCc2ccc3c(c2)OCO3)c1,2.5 (active)
3,CCN(CC)N=Nc1cccc(NC(C)=O)c1,0.943
4,COc1ccc(-c2nn(-c3ccccc3)cc2C(=O)Nc2nccs2)cc1OC,1
5,Cc1cc(Cl)nc(NC(=O)Nc2cccc(Cl)c2)n1,0.931
6,Cc1ccc(NC(=S)NCc2ccccc2Cl)c(C)c1,1.27
7,C[C@@H](O)c1nc2ccccc2n1N,0.944
8,Cc1cccc(CN2CCC(CNC(=O)Nc3ccc(F)c(Cl)c3)CC2)c1,3.26 (active)
9,O=C(NCCOc1ccccc1F)Nc1ccc(Br)cc1,2.2 (active)
10,CCc1cccc(CC)c1NC(=S)NCc1ccc2[nH]c(C)cc2c1,1.06
11,COc1cc(CN2CCN(Cc3ccc(C)cc3)CC2)c([N+](=O)[O-])cc1OC,0.893
12,CC(=O)N(CC(O)CO)c1c(I)c(C(=O)NCC(O)CO)c(I)c(C(=O)NCC(O)CO)c1I (stereo not drawn),1.05
13,CC(=O)Nc1cccc(C(=O)OCN2C(=O)c3ccccc3C2=O)c1,0.892
14,COc1ccc(S(=O)(=O)NCC(=O)NC2CC2)cc1OC,0.966
15,COC(=O)c1cc(S(=O)(=O)NCC2CCN(Cc3ccc(Cl)cc3)CC2)cn1C,1.12
16,O=C(Nc1cnn(Cc2ccc(Cl)cc2)c1)C1CCCC1,0.956
17,CCNS(=O)(=O)c1ccc(NC(=O)Nc2cccc(C(F)(F)F)c2)cc1,2.22 (active)
18,COc1cc(NC(=O)C2=CC(c3ccc(C)cc3)=NS(=O)(=O)N2C)cc(OC)c1OC,0.84
19,CCC(=O)N1c2ccccc2NC2=C(C(=O)CCC2)C1c1ccco1 (stereo not drawn),1.01
20,CC(Sc1nnc(-c2ccccc2F)n1C1CC1)C(N)=O (stereo not drawn),1
21,Cc1cc(C)cc(NC(=O)NC2CCN(CC(=O)Nc3cccc(Cl)c3C)CC2)c1,5.45 (active)
22,Cc1c(Cl)cccc1NC(=S)NCc1ccc2c(c1)OCO2,1.41
23,O=C(CN1CCC(NC(=O)Nc2ccccc2)CC1)Nc1cccc([N+](=O)[O-])c1,1.02

row,SMILES,activation factor
1,Cn1cccc1C(C#N)c1ccccc1C#N (stereo not drawn),0.962
2,CC(=O)c1cccc(NC(=O)N2CCCC2C(=O)NCCC(C)C)c1 (stereo not drawn),0.988
3,O=C(Nc1ccccc1)Nc1nnc(COc2ccccc2F)s1,0.892
4,COc1ccc(Cl)cc1NC(=O)NCC1CCN(Cc2ccccc2F)CC1,1.56
5,COc1c(O)cccc1-c1nnn(CCC(=O)OCC(=O)c2ccccc2)n1,0.984
6,Fc1ccccc1COc1ccccc1CNCc1ccncc1,0.935
7,CSCC(=O)N1CCCC(C(=O)c2cc(F)ccc2F)C1 (stereo not drawn),0.984
8,COc1cccc(NC(=O)C2c3cc(OC)c(OC)cc3C(=O)N(C)C2c2cccnc2)c1 (stereo not drawn),0.967
9,O=C(COc1ccc(S(=O)(=O)N2CCOCC2)cc1Cl)N1CCOCC1,1.01
10,CC1CCCN(C(C(=O)Nc2ccc(C(C)C)cc2)c2ccc3c(c2)OCO3)C1 (stereo not drawn),2.25 (active)
11,CCn1cc(CN2CCC(C(=O)Nc3cccc(-c4cccc(Cl)c4)c3)CC2)cn1,5.15 (active)
12,C#CCOCCOCCOCCNc1nc(N2CCN(C(=O)CCCCCCCCCCNC(=O)Cn3cc(CCCCCN)nn3)CC2)nc(N2CCN(C(=O)CCCCCCCCCCNC(=O)[C@H](CO)n3cc(CCCSC)nn3)CC2)n1,2.45 (active)
13,O=C(CSc1nnc(Cn2cnc3ccccc32)o1)c1ccccc1,0.997
14,COCCNC(=O)c1ccc(S(=O)(=O)c2ccc(Cl)cc2)c(NC(C)=O)c1,0.896
15,c1ccc(CCN2CN=C(Nc3nc4ccccc4o3)NC2)cc1,0.958
16,CCN(CC)c1nc(-c2ccccc2)cc(C(F)(F)F)c1C#N,0.949
17,C/C(CC(=O)Nc1cccc(F)c1)=N\NC(=O)C(=O)NC1CCCCC1,0.807
18,CCN(CC)Cc1nc2sc(C)c(C)c2c(=O)[nH]1,0.952
19,O=C(Nc1ccc2c(c1)OCCO2)C(c1ccc(F)cc1)N1CCCCC1 (stereo not drawn),1.07
20,CCOc1ccccc1C(=O)NC1CC2CCCC(C1)N2Cc1ccccc1 (stereo not drawn),0.947
21,Fc1ccccc1CNC(=S)Nc1ccc(Cl)cc1,2.42 (active)
22,Cc1ccc(CN2CCC(n3nccc3NC(=O)CCCc3ccccc3)CC2)o1,1.09
